Experimental data from ChEMBL document CHEMBL3992549, “Combretastatin A4-β-Galactosyl Conjugates for Ovarian Cancer Prodrug Monotherapy” (ACS Med Chem Lett, 2017).
Calls of active or inactive are those of the source. The rule behind the calls is not given here.

What was measured:
[1] = species: Homo sapiens; test: Induction of microtubule disruption in human OVCAR3 cells assessed as change in microtubule architecture at 20 to 200 nM after 24 hrs by Alexa Fluor 647/DAPI staining based fluorescence microscopic method; type: cell-based
In short: (§1)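 OVCAR3 cells treated for 24 h, then imaged by confocal fluorescence microscopy. Nuclei were stained directly with DAPI. α-Tubulin was detected with an Alexa Fluor 647-conjugated secondary antibody. Microtubule architecture, cytoskeleton and nuclear morphology (contraction, fragmentation) were scored.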

[2] = species: Homo sapiens; test: Induction of microtubule disruption in human OVCAR3 cells assessed as cytoskeleton contraction at 20 to 200 nM after 24 hrs by Alexa Fluor 647/DAPI staining based fluorescence microscopic method; type: cell-based; in short: as §1
[3] = target: T1, Beta-galactosidase (Homo sapiens, UniProt P16278); test: Prodrug activation in PBS buffer assessed as beta-galactosidase (unknown origin) mediated CA4 formation at 0.2 mM after 1 hr by HPLC analysis; conditions: 200 µM
T1 sequence (P16278 whole entry): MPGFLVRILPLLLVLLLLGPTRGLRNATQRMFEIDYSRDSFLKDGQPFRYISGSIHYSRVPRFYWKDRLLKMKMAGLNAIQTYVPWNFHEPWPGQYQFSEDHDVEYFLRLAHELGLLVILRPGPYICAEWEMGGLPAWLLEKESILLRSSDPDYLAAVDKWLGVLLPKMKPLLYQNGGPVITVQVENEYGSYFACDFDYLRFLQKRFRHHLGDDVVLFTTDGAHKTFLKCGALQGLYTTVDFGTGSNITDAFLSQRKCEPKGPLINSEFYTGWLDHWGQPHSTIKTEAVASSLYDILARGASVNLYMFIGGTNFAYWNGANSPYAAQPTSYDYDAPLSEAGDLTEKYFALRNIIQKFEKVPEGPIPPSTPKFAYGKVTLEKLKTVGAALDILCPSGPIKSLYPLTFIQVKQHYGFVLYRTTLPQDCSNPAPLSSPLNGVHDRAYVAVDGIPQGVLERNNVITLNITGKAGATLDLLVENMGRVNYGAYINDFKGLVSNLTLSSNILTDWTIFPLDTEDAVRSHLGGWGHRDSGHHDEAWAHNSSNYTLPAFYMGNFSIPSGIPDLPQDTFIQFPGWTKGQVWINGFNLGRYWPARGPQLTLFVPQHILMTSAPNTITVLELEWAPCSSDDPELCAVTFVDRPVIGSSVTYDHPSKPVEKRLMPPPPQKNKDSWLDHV

[4] = system: OVCAR-3; test: Cytotoxicity against human OVCAR3 cells assessed as reduction in cell viability at 200 nM after 48 hrs in presence of beta-galactosidase inhibitor beta-GA by WST8 assay; type: functional, cell-based
In short: (§2)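 β-Galactosidase inhibition condition was 1 mM β-GA present during compound treatment.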

[5] = species: Homo sapiens; test: Induction of microtubule disruption in human OVCAR3 cells assessed as nuclear fragmentation at 20 to 200 nM after 24 hrs by Alexa Fluor 647/DAPI staining based fluorescence microscopic method; type: cell-based; in short: as §1
[6] = system: OVCAR-3; test: Cytotoxicity against human OVCAR3 cells assessed as reduction in cell viability after 72 hrs by WST8 assay; type: functional, cell-based; conditions: OVCAR-3, 72 h
[7] = species: Homo sapiens; test: Induction of microtubule disruption in human OVCAR3 cells assessed as nuclear contraction at 20 to 200 nM after 24 hrs by Alexa Fluor 647/DAPI staining based fluorescence microscopic method; type: cell-based; in short: as §1
[8] = Cytotoxicity against human OVK18 cells assessed as reduction in cell viability after 72 hrs by WST8 assay; type: functional, cell-based; conditions: OVK18, 72 h
[9] = species: Sus scrofa; test: Inhibition of pig brain tubulin polymerization at 5 uM measured every 1 min for 60 mins by HTS assay
[10] = system: OVK18; test: Cytotoxicity against human OVK18 cells assessed as reduction in cell viability at 200 nM after 48 hrs in presence of beta-galactosidase inhibitor beta-GA by WST8 assay; type: functional, cell-based; in short: as §2
[11] = species: Homo sapiens; test: Induction of microtubule disruption in human OVCAR3 cells assessed as nuclear contraction at 10 nM after 24 hrs by Alexa Fluor 647/DAPI staining based fluorescence microscopic method; type: cell-based; in short: as §1
[12] = species: Homo sapiens; test: Induction of microtubule disruption in human OVCAR3 cells assessed as nuclear fragmentation at 10 nM after 24 hrs by Alexa Fluor 647/DAPI staining based fluorescence microscopic method; type: cell-based; in short: as §1
[13] = species: Homo sapiens; test: Induction of microtubule disruption in human OVCAR3 cells assessed as change in microtubule architecture at 10 nM after 24 hrs by Alexa Fluor 647/DAPI staining based fluorescence microscopic method; type: cell-based; in short: as §1
[14] = species: Homo sapiens; test: Induction of microtubule disruption in human OVCAR3 cells assessed as cytoskeleton contraction at 1 nM after 24 hrs by Alexa Fluor 647/DAPI staining based fluorescence microscopic method; type: cell-based; in short: as §1
[15] = system: OVK18; test: Cytotoxicity against human OVK18 cells assessed as reduction in cell viability at 10 nM after 48 hrs in presence of beta-galactosidase inhibitor beta-GA by WST8 assay; type: functional, cell-based; in short: as §2
[16] = species: Homo sapiens; test: Induction of microtubule disruption in human OVCAR3 cells assessed as cytoskeleton contraction at 10 nM after 24 hrs by Alexa Fluor 647/DAPI staining based fluorescence microscopic method; type: cell-based; in short: as §1
[17] = species: Homo sapiens; test: Induction of microtubule disruption in human OVCAR3 cells assessed as change in microtubule architecture at 1 nM after 24 hrs by Alexa Fluor 647/DAPI staining based fluorescence microscopic method; type: cell-based; in short: as §1
[18] = system: OVCAR-3; test: Cytotoxicity against human OVCAR3 cells assessed as reduction in cell viability at 10 nM after 48 hrs in presence of beta-galactosidase inhibitor beta-GA by WST8 assay; type: functional, cell-based; in short: as §2

Row | SMILES | Activity [1] | Activity [2] | Drug metabolism [3] | Activity [4] | Activity [5] | EC50 [6] [nM] | Activity [7] | EC50 [8] [nM] | inhibition [9] | Activity [10] | Activity [11] | Activity [12] | Activity [13] | Activity [14] | Activity [15] | Activity [16] | Activity [17] | Activity [18]
1 | COc1ccc(/C=C\c2cc(OC)c(OC)c(OC)c2)cc1O[C@@H]1O[C@H](CO)[C@H](O)[C@H](O)[C@H]1O | Active | Active | Metabolite_Detected | inactive | Active | 69.1 | Active | 252 | inactive | inactive | – | – | – | – | – | – | – | –
2 | COc1ccc(/C=C\c2cc(OC)c(OC)c(OC)c2)cc1OCc1ccc(O[C@@H]2O[C@H](CO)[C@H](O)[C@H](O)[C@H]2O)cc1 | – | – | Metabolite_Detected | – | – | 2.47 | – | 2.67 | inactive | – | Active | Active | Active | Active | inactive | Active | inactive | inactive
3 | COc1ccc(/C=C\c2cc(OC)c(OC)c(OC)c2)cc1O [COMBRETASTATIN A4] | – | – | – | – | – | 3.45 | – | 1.99 | – | – | Active | Active | Active | – | – | Active | – | –
